The test system of one experiment is SK-BR-3. Description: Antiproliferative activity against ERalpha negative/Her2 over expressing human SKBR3 cells after 72 hrs by MTS/PMS assay. Conditions: SK-BR-3, 72 h. In kind it is functional, cell-based. The method in brief: (§1)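 MCF-7 and SKBr3 cells grown in 1:1 DMEM:Ham's F-12 with non-essential amino acids, 2 mM L-glutamine, penicillin/streptomycin, 10% FBS. Seeded 2000 cells/well, attached overnight, then exposed to varying concentrations in DMSO (1% final) for 72 hr at 37 °C, 5% CO2. Viable cells read by MTS/PMS; 1% DMSO wells set as 100% proliferation. Mean ± SEM, three experiments in triplicate.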

The next experiment has as its system MCF7. Description: Antiproliferative activity against ERalpha positive human MCF7 cells after 72 hrs by MTS/PMS assay. Conditions: MCF7, 72 h. In kind it is functional, cell-based. In outline:
as §1

Experiment [1] addresses T1, Heat shock protein HSP90 (Homo sapiens, UniProt P07900+P08238). Put plainly: Inhibition of Hsp90 in human SKBR3 cells assessed as down-regulation of Her2 protein by ELISA. In kind it is cell-based. The settings on record: sk-br-3. In outline:
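SKBr3 cells seeded 3000/well, attached overnight, dosed at varying concentrations for 24 hr. Cells washed with ice-cold PBS/1% Tween, fixed and permeabilised in -20 °C methanol (4 °C, 10 min), blocked in 5% BSA/PBST 1 hr, probed with rabbit anti-Her2 (1:500, 4 °C overnight), then HRP anti-rabbit IgG (1:1000, 2 hr rt); chemiluminescence read. Mean ± SEM, three experiments in triplicate.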
On the technique in general: In an ELISA, binding on a coated surface is turned into a signal by an enzyme label.

A short description of experiment [2]: Inhibition of Hsp90-dependent renaturation of firefly luciferase in rabbit reticulocyte lysate at 25 ug/mL. The arrangement: species or system Oryctolagus cuniculus.
Experiment [3] has as its target T1, Heat shock protein HSP90. Put plainly: Inhibition of Hsp90 in human MCF7 cells assessed as degradation of Akt protein by Western blot analysis. In kind it is cell-based. In outline:
(§2)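 MCF-7 cells seeded at 1×10^6 per dish, attached overnight, treated at varying concentrations for 24 h (37 °C, 5% CO2), then harvested and immunoblotted for client proteins (Her2, Raf-1, Akt) with actin as non-client reference; GA (500 nM) and DMSO as controls.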
(A western blot detects proteins with antibodies after separation by electrophoresis.)

The target in experiment [4] is T1, Heat shock protein HSP90. Put plainly: Inhibition of Hsp90 in human MCF7 cells assessed as degradation of Her2 protein by Western blot analysis. The class given is cell-based. In outline:
as §2

Experiment [5] deals with T1, Heat shock protein HSP90. Put plainly: Inhibition of Hsp90 in human MCF7 cells assessed as degradation of Raf1 protein by Western blot analysis. The class given is cell-based. The method in brief:
as §2

Each structure is given as a SMILES string.

In the case of `COc1ccc(C2=C(NC(=O)c3cccc(OC)c3)C(=O)c3ccccc3C2=O)cc1`, the results for the 50% inhibitory concentration (IC50) in the experiment with SK-BR-3, in the experiment on MCF7 and at Heat shock protein HSP90 [1] were 6.4 µM, 1.8 µM and 44.2 µM, respectively.
In the case of `COc1ccc(C2=C(NC(=O)c3ccc(Cl)cc3)C(=O)c3ccccc3C2=O)cc1`, the IC50 (in general, the concentration needed to halve the response being measured) was determined as 3.3 µM in the experiment with MCF7 and 3 µM on Heat shock protein HSP90 [1].
Take `COc1ccc(C2=C(NC(C)=O)C(=O)c3ccccc3C2=O)cc1`: the results for the IC50 in the experiment on SK-BR-3 and at Heat shock protein HSP90 [1] were 2.7 µM and 2.2 µM, respectively.
For the compound `O=C(NC1=C(c2ccc(Oc3ccccc3)cc2)C(=O)c2ccccc2C1=O)c1ccccc1`, the IC50 was over 100 µM in the experiment with SK-BR-3, 23 µM with MCF7 and over 100 µM at Heat shock protein HSP90 [1].
Consider `COc1cccc(C2=C(NC(=O)c3ccccc3)C(=O)c3ccccc3C2=O)c1`, for which the IC50 with MCF7 came out at 1.4 µM; at Heat shock protein HSP90 [1], 2.7 µM.
In the case of `O=C(NC1=C(c2ccccc2Cl)C(=O)c2ccccc2C1=O)c1ccccc1`, the 50% inhibitory concentration (IC50) came to 4 µM in the experiment on SK-BR-3 and 1.8 µM at Heat shock protein HSP90 [1].
In the case of `COc1ccc(C2=C(NC(=O)c3cccc4ccccc34)C(=O)c3ccccc3C2=O)cc1`, the half-maximal inhibitory concentration (IC50) in the experiment with SK-BR-3 was found to be 5.8 µM; in the experiment on MCF7, 2.2 µM; at Heat shock protein HSP90 [1] it was 9.9 µM.
For `COc1ccc(C2=C(NC(=O)c3ccc4ccccc4c3)C(=O)c3ccccc3C2=O)cc1` the same measures were over 100 µM, 6.8 µM and over 100 µM.
`COc1cccc(-c2cc(C(=O)NC3=C(Cl)C(=O)c4ccccc4C3=O)ccc2OC)c1`: the IC50 in experiment [2] was determined as 1.6 µM; with MCF7, 3 µM; at Heat shock protein HSP90 [1], 1.7 µM. The Activity result on Heat shock protein HSP90 [3], at Heat shock protein HSP90 [4] and on Heat shock protein HSP90 [5] was “Dose-dependent effect” in each case.
In the case of `O=C1c2ccccc2C(=O)c2c1nc1ccccn21`, the IC50 in experiment [2] turned out to be 0.02 µM; in the experiment on SK-BR-3, 0.87 µM; in the experiment with MCF7, 0.83 µM; at Heat shock protein HSP90 [1], 1.2 µM.
For `COc1ccc(C(=O)NC2=C(c3ccc(OC)cc3)C(=O)c3ccccc3C2=O)cc1` the same measures were 24 µM, 6.4 µM, 1.5 µM and 2.4 µM.
As to `CC(=O)NC1=C(c2ccc(Cl)cc2)C(=O)c2ccccc2C1=O`, the IC50 in experiment [2] came out at 0.2 µM; with SK-BR-3 it was 1.8 µM; in the experiment with MCF7, 1.4 µM; at Heat shock protein HSP90 [1] it was 5.3 µM. Moreover, the Activity entry at Heat shock protein HSP90 [3], at Heat shock protein HSP90 [4] and at Heat shock protein HSP90 [5] was “Dose-dependent effect” throughout.
Consider `CC(=O)NC1=C(c2ccccc2Cl)C(=O)c2ccccc2C1=O`, for which the IC50 in the experiment with SK-BR-3 amounted to 3.6 µM; with MCF7, 3 µM; on Heat shock protein HSP90 [1], 2.3 µM.
In the case of `O=C(NC1=C(c2ccc(Cl)cc2)C(=O)c2ccccc2C1=O)c1ccccc1`, the half-inhibitory concentration (IC50) in experiment [2] worked out at 1.4 µM; with SK-BR-3, 8.5 µM; in the experiment on MCF7, 2.6 µM; at Heat shock protein HSP90 [1] it was 1.8 µM.
Take `O=C(NC1=C(c2ccc3oc4ccccc4c3c2)C(=O)c2ccccc2C1=O)c1ccccc1`: the 50% inhibitory concentration (IC50) with SK-BR-3 is over 100 µM; in the experiment on MCF7, 6 µM; at Heat shock protein HSP90 [1], over 100 µM.
Turning to `O=C(NC1=C(c2ccccc2)C(=O)c2ccccc2C1=O)c1ccccc1`, the IC50 with SK-BR-3 worked out at 6.8 µM; with MCF7, 2.1 µM; at Heat shock protein HSP90 [1] it was 3.8 µM.
Take `CC(=O)C1=C(c2ccccc2)C(=O)c2ccccc2C1=O`: the IC50 in experiment [2] turned out to be 0.25 µM; in the experiment with SK-BR-3 it was 0.82 µM; in the experiment with MCF7, 0.21 µM; at Heat shock protein HSP90 [1] it was 3.3 µM.
With `CC(=O)NC1=C(c2ccc3oc4ccccc4c3c2)C(=O)c2ccccc2C1=O`, the IC50 stood at 6.8 µM with SK-BR-3, 2.4 µM in the experiment with MCF7 and 13.3 µM on Heat shock protein HSP90 [1].
Consider `COc1ccc(C2=C(NC(=O)c3ccccc3Cl)C(=O)c3ccccc3C2=O)cc1`, for which the 50% inhibitory concentration (IC50) came out at 5.5 µM in the experiment on SK-BR-3, 2.2 µM with MCF7 and 2 µM at Heat shock protein HSP90 [1]. In addition, the Activity entry at Heat shock protein HSP90 [3], on Heat shock protein HSP90 [4] and at Heat shock protein HSP90 [5] was “Dose-dependent effect” each time.
Take `COc1ccccc1C1=C(NC(=O)c2ccccc2)C(=O)c2ccccc2C1=O`: the IC50 worked out at 39 µM in experiment [2], 1.9 µM in the experiment with SK-BR-3, 2.2 µM with MCF7 and 3 µM on Heat shock protein HSP90 [1].
For `COc1ccc(C2=C(NC(=O)C3CCCCC3)C(=O)c3ccccc3C2=O)cc1`, in that order: 1.4 µM, 4.8 µM, 1.9 µM and 2.5 µM.
Consider `CC(=O)NC1=C(c2ccccc2)C(=O)c2ccccc2C1=O`, for which the figures for the IC50 in the experiment with SK-BR-3, with MCF7 and at Heat shock protein HSP90 [1] were 1.5 µM, 1.6 µM and 3.2 µM, respectively.
For `CC(=O)NC1=C(c2ccc(Oc3ccccc3)cc2)C(=O)c2ccccc2C1=O`, in that order: 12.1 µM, 2.5 µM and 24.6 µM.
Regarding `O=C(NC1=C(Cl)C(=O)c2ccccc2C1=O)c1ccccc1`, the half-inhibitory concentration (IC50) in the experiment on SK-BR-3 stood at 2.1 µM; with MCF7, 1.8 µM; on Heat shock protein HSP90 [1], 30.1 µM.
With `COc1cccc(C2=C(NC(C)=O)C(=O)c3ccccc3C2=O)c1`, the values for the half-maximal inhibitory concentration (IC50) in the experiment with SK-BR-3, in the experiment on MCF7 and on Heat shock protein HSP90 [1] were 3.9 µM, 2.7 µM and 4.8 µM, respectively.
Consider `COc1ccc(C2=C(NC(=O)c3ccc(OC)c(-c4cccc(OC)c4)c3)C(=O)c3ccccc3C2=O)cc1`, for which the half-maximal inhibitory concentration (IC50) was 86 µM in experiment [2], over 100 µM in the experiment on SK-BR-3, over 100 µM with MCF7 and over 100 µM on Heat shock protein HSP90 [1].
Regarding `COc1ccc(C2=C(NC(=O)c3ccccc3)C(=O)c3ccccc3C2=O)cc1`, the IC50 in the experiment on SK-BR-3 stood at 4 µM; in the experiment on MCF7, 1.4 µM; at Heat shock protein HSP90 [1], 2.8 µM.
As for `O=C(NC1=C(c2cccc(Cl)c2)C(=O)c2ccccc2C1=O)c1ccccc1`, the half-inhibitory concentration (IC50) in the experiment on SK-BR-3 came out at 12.7 µM; in the experiment with MCF7, 4.8 µM; at Heat shock protein HSP90 [1], 6.3 µM.
Consider `COc1ccc(C2=C(NC(=O)c3ccccc3OC)C(=O)c3ccccc3C2=O)cc1`, for which the half-inhibitory concentration (IC50) in the experiment with SK-BR-3 stood at 7.9 µM; with MCF7, 2.1 µM; on Heat shock protein HSP90 [1], 5.8 µM.
As to `CC(=O)NC1=C(Cl)C(=O)c2ccccc2C1=O`, the IC50 in experiment [2] worked out at 5 µM; in the experiment with SK-BR-3 it was 0.6 µM; in the experiment on MCF7, 1.7 µM; at Heat shock protein HSP90 [1], 6.6 µM.
In the case of `COc1ccc(C2=C(NC(=O)c3cccc(Cl)c3)C(=O)c3ccccc3C2=O)cc1`, the IC50 was 9.5 µM with SK-BR-3, 3.4 µM in the experiment with MCF7 and 12.9 µM at Heat shock protein HSP90 [1].
On to `CC(=O)NC1=C(N2CCOCC2)C(=O)c2nonc2C1=O`, for which the 50% inhibitory concentration (IC50) is 0.38 µM in experiment [2], 2.9 µM in the experiment on SK-BR-3, 19 µM with MCF7 and 1.2 µM at Heat shock protein HSP90 [1].
On to `CC(=O)NC1=C(c2cccc(Cl)c2)C(=O)c2ccccc2C1=O`, for which the values for the IC50 in the experiment on SK-BR-3, in the experiment on MCF7 and at Heat shock protein HSP90 [1] were 2.5 µM, 1.3 µM and 2 µM, respectively.
For `COc1ccccc1C1=C(NC(C)=O)C(=O)c2ccccc2C1=O`, the IC50 came to 1.6 µM in experiment [2], 1.7 µM in the experiment on SK-BR-3, 2.2 µM in the experiment on MCF7 and 2.5 µM at Heat shock protein HSP90 [1].

The values are drawn from ChEMBL document CHEMBL1140877, “Synthesis and evaluation of Hsp90 inhibitors that contain the 1,4-naphthoquinone scaffold” (Bioorg Med Chem, 2009).
